According to ChEMBL document CHEMBL1629527, “In vitro antifungal activities of bis(alkylpyridinium)alkane compounds against pathogenic yeasts and molds” (Antimicrob Agents Chemother, 2010):
Converted amounts (≈) assume the structure as drawn.

What was measured:
[1] = test system: Cryptococcus neoformans; test: Antifungal activity against Cryptococcus neoformans after 24 to 72 hrs by broth microdilution method; type: functional
Method in brief: (§1)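 Broth microdilution MIC per CLSI M27-A3 (yeasts) or M38-A2 (molds). RPMI 1640 with L-glutamine, without bicarbonate, buffered to pH 7.0 with 0.165 M MOPS. Final test range for the compounds was 0.175–87.5 μM. Incubation at 35°C with visual reading at 24–72 h. MIC was the lowest concentration giving 100% inhibition versus the growth control (azoles 50% or 100%, by organism). Each isolate was run in duplicate in two independent experiments.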

[2] = test system: Cryptococcus gattii species complex; test: Antifungal activity against Cryptococcus gattii after 24 to 72 hrs by broth microdilution method; type: functional, Cryptococcus bacillisporus; method in brief: as §1
[3] = test system: Candida albicans; test: Antifungal activity against Candida albicans after 24 to 72 hrs by broth microdilution method; type: functional
Method in brief: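 CLSI M27-A3 broth microdilution for yeasts in RPMI 1640 with L-glutamine and no bicarbonate, buffered with 0.165 M MOPS to pH 7.0. Compounds were dissolved in water and tested at 0.175–87.5 μM final, 35°C. MIC was read visually at 24–72 h as 100% inhibition versus growth control. For MFC, 30 μl from clear wells went onto SDA at 35°C for 48–72 h, reading the lowest concentration without colonies. Duplicates, two independent runs.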

[4] = test system: Candida tropicalis; test: Antifungal activity against Candida tropicalis after 24 to 72 hrs by broth microdilution method; type: functional; method in brief: as §1
[5] = test system: Nakaseomyces glabratus; test: Antifungal activity against Candida glabrata after 24 to 72 hrs by broth microdilution method; type: functional; method in brief: as §1
[6] = test system: Candida parapsilosis; test: Antifungal activity against Candida parapsilosis after 24 to 72 hrs by broth microdilution method; type: functional; conditions: Lodderomyces parapsilosis; method in brief: as §1
[7] = test system: Pichia kudriavzevii; test: Antifungal activity against Candida krusei after 24 to 72 hrs by broth microdilution method; type: functional; method in brief: as §1
[8] = test system: Candida dubliniensis; test: Antifungal activity against Candida dubliniensis after 24 to 72 hrs by broth microdilution method; type: functional; method in brief: as §1
[9] = test system: Meyerozyma guilliermondii; test: Antifungal activity against Candida guilliermondii after 24 to 72 hrs by broth microdilution method; type: functional; method in brief: as §1
[10] = test system: Clavispora lusitaniae; test: Antifungal activity against Candida lusitaniae after 24 to 72 hrs by broth microdilution method; type: functional; method in brief: as §1

SMILES	MIC [1] [µg/mL]	MIC50 [1] [µg/mL]	MIC90 [1] [µg/mL]	MIC [2] [µg/mL]	MIC50 [2] [µg/mL]	MIC90 [2] [µg/mL]	MIC [3] [µg/mL]	MIC50 [3] [µg/mL]	MIC90 [3] [µg/mL]	MIC [4] [µg/mL]	MIC50 [4] [µg/mL]	MIC90 [4] [µg/mL]	MIC [5] [µg/mL]	MIC50 [5] [µg/mL]	MIC90 [5] [µg/mL]	MIC [6] [µg/mL]	MIC50 [6] [µg/mL]	MIC90 [6] [µg/mL]	MIC [7] [µg/mL]	MIC50 [7] [µg/mL]	further results
CC[C@@H]([C@H](C)O)n1ncn(-c2ccc(N3CCN(c4ccc(OC[C@@H]5CO[C@@](Cn6cncn6)(c6ccc(F)cc6F)C5)cc4)CC3)cc2)c1=O [POSACONAZOLE]	0.07 (≈ 0.0999 µM)	0.06 (≈ 0.0856 µM)	0.125 (≈ 0.178 µM)	0.04 (≈ 0.0571 µM)	0.03 (≈ 0.0428 µM)	0.06 (≈ 0.0856 µM)	0.04 (≈ 0.0571 µM)	0.02 (≈ 0.0285 µM)	0.18 (≈ 0.257 µM)	0.061 (≈ 0.087 µM)	0.06 (≈ 0.0856 µM)	0.25 (≈ 0.357 µM)	1.23 (≈ 1.76 µM)	1 (≈ 1.43 µM)	8 (≈ 11.4 µM)	0.049 (≈ 0.0699 µM)	0.06 (≈ 0.0856 µM)	0.06 (≈ 0.0856 µM)	0.18 (≈ 0.257 µM)	0.125 (≈ 0.178 µM)	MIC90 [7]: 0.25 µg/mL (≈ 0.357 µM); MIC [8]: 0.014 µg/mL (≈ 0.02 µM); MIC50 [8]: 0.008 µg/mL (≈ 0.0114 µM); MIC90 [8]: 0.03 µg/mL (≈ 0.0428 µM); MIC [9]: 0.14 µg/mL (≈ 0.2 µM); MIC50 [9]: 0.125 µg/mL (≈ 0.178 µM); MIC90 [9]: 0.25 µg/mL (≈ 0.357 µM); MIC [10]: 0.015 µg/mL (≈ 0.0214 µM); MIC50 [10]: 0.016 µg/mL (≈ 0.0228 µM); MIC90 [10]: 0.03 µg/mL (≈ 0.0428 µM)
CCC(C)n1ncn(-c2ccc(N3CCN(c4ccc(OCC5COC(Cn6cncn6)(c6ccc(Cl)cc6Cl)O5)cc4)CC3)cc2)c1=O (stereo not given) [ITRACONAZOLE]	0.06 (≈ 0.085 µM)	0.06 (≈ 0.085 µM)	0.125 (≈ 0.177 µM)	0.07 (≈ 0.0992 µM)	0.06 (≈ 0.085 µM)	0.125 (≈ 0.177 µM)	0.07 (≈ 0.0992 µM)	0.04 (≈ 0.0567 µM)	0.09 (≈ 0.128 µM)	0.11 (≈ 0.156 µM)	0.125 (≈ 0.177 µM)	0.25 (≈ 0.354 µM)	1.15 (≈ 1.63 µM)	0.5 (≈ 0.709 µM)	16 (≈ 22.7 µM)	0.07 (≈ 0.0992 µM)	0.06 (≈ 0.085 µM)	0.125 (≈ 0.177 µM)	0.33 (≈ 0.468 µM)	0.25 (≈ 0.354 µM)	MIC90 [7]: 0.5 µg/mL (≈ 0.709 µM); MIC [8]: 0.028 µg/mL (≈ 0.0397 µM); MIC50 [8]: 0.03 µg/mL (≈ 0.0425 µM); MIC90 [8]: 0.06 µg/mL (≈ 0.085 µM); MIC [9]: 0.5 µg/mL (≈ 0.709 µM); MIC50 [9]: 0.5 µg/mL (≈ 0.709 µM); MIC90 [9]: 1 µg/mL (≈ 1.42 µM); MIC [10]: 0.09 µg/mL (≈ 0.128 µM); MIC50 [10]: 0.06 µg/mL (≈ 0.085 µM); MIC90 [10]: 0.25 µg/mL (≈ 0.354 µM)
OC(Cn1cncn1)(Cn1cncn1)c1ccc(F)cc1F [FLUCONAZOLE]	4.59 (≈ 15 µM)	4 (≈ 13.1 µM)	16 (≈ 52.2 µM)	4 (≈ 13.1 µM)	4 (≈ 13.1 µM)	8 (≈ 26.1 µM)	1.15 (≈ 3.75 µM)	0.5 (≈ 1.63 µM)	16 (≈ 52.2 µM)	1.41 (≈ 4.6 µM)	1 (≈ 3.27 µM)	4 (≈ 13.1 µM)	32 (≈ 104 µM)	16 (≈ 52.2 µM)	256 (≈ 836 µM)	2.14 (≈ 6.99 µM)	2 (≈ 6.53 µM)	4 (≈ 13.1 µM)	84.5 (≈ 276 µM)	64 (≈ 209 µM)	MIC90 [7]: 128 µg/mL (≈ 418 µM); MIC [8]: 0.43 µg/mL (≈ 1.4 µM); MIC50 [8]: 0.25 µg/mL (≈ 0.816 µM); MIC90 [8]: 0.5 µg/mL (≈ 1.63 µM); MIC [9]: 7.46 µg/mL (≈ 24.4 µM); MIC50 [9]: 4 µg/mL (≈ 13.1 µM); MIC90 [9]: 16 µg/mL (≈ 52.2 µM); MIC [10]: 2.64 µg/mL (≈ 8.62 µM); MIC50 [10]: 2 µg/mL (≈ 6.53 µM); MIC90 [10]: 4 µg/mL (≈ 13.1 µM)
